# Calls of active or inactive are those of the source. The rule behind the calls is not given here.
# How the values were obtained:
# WI-38 = assay: Cytotoxicity against human WI38 cells after 96 hrs by MTT assay; format: cell-based; settings: WI-38, 96 h
# Outline: (§1)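 Cells from ATCC, batch cultured 10 d, seeded at 10 × 10³ cells/well in RPMI-1640 with fetal bovine serum, attached 24 h at 37 °C, 5% CO₂. Serum-free medium, then test samples at final 1000, 500, 200, 100, 50, 20, 10 (DMSO ≤1% v/v); 96 h incubation. Formazan read-out against untreated controls; 5-fluorouracil positive control; IC50 from dose–response curve.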
# Vero = assay: Cytotoxicity against african green monkey Vero cells after 96 hrs by MTT assay; format: cell-based; settings: Chlorocebus sabaeus; outline: as §1
# MCF7 = assay: Cytotoxicity against human MCF7 cells after 96 hrs by MTT assay; format: functional, cell-based; settings: MCF7, 96 h; outline: as §1
# HepG2 = assay: Cytotoxicity against human HepG2 cells after 96 hrs by MTT assay; format: functional, cell-based; settings: HepG2, 96 h; outline: as §1
# Nucleic Acid = assay: Protection against bleomycin-iron complex-induced DNA damage using EDTA after 1 hr by thiobarbituric acid method; format: nucleic-acid assay
# Outline: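 Bleomycin DNA-damage assay, 1.0 ml final: DNA 0.2 mg/ml, bleomycin 0.05 mg/ml, FeCl₃ 0.025 mM, MgCl₂ 5 mM, KH₂PO₄–KOH pH 7.0 30 mM, sample 0.1 mg/ml in MeOH (ascorbic acid 0.24 mM reference). 37 °C for 1 h; stopped with EDTA; TBA plus HCl, 80 °C 15 min; absorbance read. Three experiments, mean ± S.E.M.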
compound,measurement,setting,value
O=c1[nH]cc(F)c(=O)[nH]1 [FLUOROURACIL],IC50,WI-38,3.2 µg/mL
O=C(Nc1nnc(-c2nc3ccc4ccccc4c3oc2=O)o1)c1ccccc1,IC50,Vero,95.4 µg/mL
same,IC50,MCF7,96.9 µg/mL
same,IC50,HepG2,111 µg/mL
same,IC50,WI-38,90.9 µg/mL
NC1=Nn2c(nnc2NC(=O)c2ccccc2)C1,IC50,Vero,69.8 µg/mL
same,IC50,MCF7,66.8 µg/mL
same,IC50,HepG2,65.6 µg/mL
same,IC50,WI-38,65 µg/mL
COc1ccc(/C=C(/C#N)c2nnc(NC(=O)c3ccccc3)o2)cc1,IC50,Vero,95.6 µg/mL
same,IC50,MCF7,49.9 µg/mL
same,IC50,HepG2,69.5 µg/mL
same,IC50,WI-38,71.2 µg/mL
CS/C(Nc1ccccc1)=C(\C#N)c1nnc(NC(=O)c2ccccc2)o1,IC50,Vero,132 µg/mL
same,IC50,MCF7,107 µg/mL
same,IC50,HepG2,125 µg/mL
same,IC50,WI-38,98.7 µg/mL
CC1=CS/C(=C(\C#N)c2nnc(NC(=O)c3ccccc3)o2)N1c1ccccc1,IC50,Vero,15.8 µg/mL
same,Activity,Nucleic Acid,Active
same,IC50,MCF7,25.8 µg/mL
same,IC50,HepG2,12.4 µg/mL
same,IC50,WI-38,17.3 µg/mL
Cc1c(/C=c2/c(=O)s/c(=C(\C#N)c3nnc(NC(=O)c4ccccc4)o3)n2-c2ccccc2)c(=O)n(-c2ccccc2)n1C,IC50,Vero,170 µg/mL
same,IC50,MCF7,167 µg/mL
same,IC50,HepG2,146 µg/mL
same,IC50,WI-38,175 µg/mL
N#C/C(=C(\S)Nc1ccccc1)c1nnc(NC(=O)c2ccccc2)o1,IC50,Vero,82.4 µg/mL
same,IC50,MCF7,77.5 µg/mL
same,IC50,HepG2,100 µg/mL
same,IC50,WI-38,84.6 µg/mL
Nc1c(C(=O)c2ccccc2)sc(Nc2ccccc2)c1-c1nnc(NC(=O)c2ccccc2)o1,IC50,Vero,101 µg/mL
same,IC50,MCF7,100 µg/mL
same,IC50,HepG2,90.7 µg/mL
same,IC50,WI-38,89.6 µg/mL
N#C/C(=C/c1cn(-c2ccccc2)nc1-c1ccccc1)c1nnc(NC(=O)c2ccccc2)o1,IC50,Vero,39.6 µg/mL
same,IC50,MCF7,37.4 µg/mL
same,IC50,HepG2,38.1 µg/mL
same,IC50,WI-38,24.1 µg/mL
Nc1nn(-c2ccccc2)c(Nc2ccccc2)c1-c1nnc(NC(=O)c2ccccc2)o1,IC50,Vero,98.8 µg/mL
same,IC50,MCF7,99.1 µg/mL
same,IC50,HepG2,98.7 µg/mL
same,IC50,WI-38,90.5 µg/mL
Nc1n[nH]c(Nc2ccccc2)c1-c1nnc(NC(=O)c2ccccc2)o1,IC50,Vero,36.3 µg/mL
same,IC50,MCF7,38.3 µg/mL
same,IC50,HepG2,33.7 µg/mL
same,IC50,WI-38,38.4 µg/mL
N#C/C(c1nnc(NC(=O)c2ccccc2)o1)=c1\sc(=O)/c(=C/c2cn(-c3ccccc3)nc2-c2ccccc2)n1-c1ccccc1,IC50,Vero,257 µg/mL
same,IC50,MCF7,411 µg/mL
same,IC50,HepG2,250 µg/mL
same,IC50,WI-38,340 µg/mL
O=C(Nc1nnc(-c2nc3c(ccc4ccccc43)oc2=O)o1)c1ccccc1,IC50,Vero,189 µg/mL
same,IC50,MCF7,222 µg/mL
same,IC50,HepG2,190 µg/mL
same,IC50,WI-38,181 µg/mL
CC(=O)c1sc(Nc2ccccc2)c(-c2nnc(NC(=O)c3ccccc3)o2)c1N,IC50,Vero,76.4 µg/mL
same,IC50,MCF7,75.5 µg/mL
same,IC50,HepG2,70.2 µg/mL
same,IC50,WI-38,84.6 µg/mL
N#CCc1nnc(NC(=O)c2ccccc2)o1,IC50,Vero,30.3 µg/mL
same,Activity,Nucleic Acid,Active
same,IC50,MCF7,39.2 µg/mL
same,IC50,HepG2,21.2 µg/mL
same,IC50,WI-38,24.4 µg/mL
O=C(Nc1nnc(-c2cc3ccccc3oc2=O)o1)c1ccccc1,IC50,Vero,34.5 µg/mL
same,IC50,MCF7,32.6 µg/mL
same,IC50,HepG2,35.6 µg/mL
same,IC50,WI-38,35.8 µg/mL
N#C/C(=C1\SC(=O)CN1c1ccccc1)c1nnc(NC(=O)c2ccccc2)o1,IC50,Vero,50.3 µg/mL
same,IC50,MCF7,69.2 µg/mL
same,IC50,HepG2,51.2 µg/mL
same,IC50,WI-38,52.4 µg/mL
